Consider seven compounds from ChEMBL document CHEMBL1140166, “Discovery of 1,4-substituted piperidines as potent and selective inhibitors of T-type calcium channels” (J Med Chem, 2008).

Molecules are shown by their SMILES.

The nature of series [1]: Dissociation constant, pKa of the compound. The class given is physicochemical. The gist of the method:
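pKa was measured by potentiometric titration; calculated pKa values were also given from a pKa database.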

A short description of series [2]: Oral bioavailability in Sprague-Dawley rat at 10 mg/kg. The class given is ADME, organism-based. The settings on record: in vivo.
Series [3] is described as follows: Plasma clearance in Sprague-Dawley rat at 2 mg/kg, iv. The class given is ADME, organism-based. Also on record: dose 2 mg/kg, route intravenous.
Series [4] can be described thus: Plasma clearance in Beagle dog at 1 mg/kg, iv. The class given is ADME, organism-based, Canis lupus familiaris. Also on record: dose 1 mg/kg, route intravenous.
A short description of series [5]: Ratio of drug level from cerebrospinal fluid to plasma in rat at 10 mg/kg, po after 9 hrs. The class given is ADME, organism-based, CSF/Plasma. Also on record: dose 10 mg/kg, route oral. The gist of the method: (§1)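 Rats given a single oral 10 mpk dose; brain, plasma and CSF levels measured; brain/plasma and CSF/plasma concentration ratios taken at 9 h after oral dosing.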

Series [6] can be described thus: Half life in rhesus monkey at 1 mg/kg, iv. The series is classed as ADME, organism-based, Macaca mulatta. Also on record: dose 1 mg/kg, route intravenous. The settings on record: in vivo.
A short description of series [7]: AUC in Beagle dog at 3 mg/kg, po. The series is classed as ADME, organism-based, Canis lupus familiaris. Also on record: dose 3 mg/kg, route oral. The settings on record: plasma.
The nature of series [8]: AUC in Sprague-Dawley rat at 1 mg/kg, po. The class given is ADME, organism-based. The arrangement: dose 1 mg/kg, route oral. The settings on record: plasma.
Series [9] can be described thus: Cmax in rhesus monkey at 3 mg/kg, po. The series is classed as ADME, organism-based, Macaca mulatta. Also on record: dose 3 mg/kg, route oral. Conditions: in vivo.
Series [10] in a line: Oral bioavailability in rhesus monkey at 3 mg/kg. The class given is ADME, organism-based, Macaca mulatta. Conditions: in vivo.
Series [11] in a line: AUC in Sprague-Dawley rat at 0.3 mg/kg, po. The series is classed as ADME, organism-based. Also on record: dose 0.3 mg/kg, route oral. The settings on record: plasma.
Series [12] can be described thus: Oral bioavailability in Beagle dog at 3 mg/kg. The class given is ADME, organism-based, Canis lupus familiaris. Conditions: in vivo.
A short description of series [13]: Half life in Sprague-Dawley rat at 2 mg/kg, iv. The class given is ADME, organism-based. The arrangement: dose 2 mg/kg, route intravenous. The settings on record: in vivo.
A short description of series [14]: AUC in Sprague-Dawley rat at 10 mg/kg, po. The settings on record: plasma. Also on record: dose 10 mg/kg, route oral. The class given is ADME, organism-based.
Series [15] can be described thus: Ratio of drug level from brain to plasma in rat at 10 mg/kg, po after 9 hrs. The class given is ADME, organism-based. The arrangement: dose 10 mg/kg, route oral. The gist of the method:
as §1

A short description of series [16]: Cmax in Beagle dog at 3 mg/kg, po. The arrangement: dose 3 mg/kg, route oral. The settings on record: in vivo. The class given is ADME, organism-based, Canis lupus familiaris.
A short description of series [17]: Plasma clearance in rhesus monkey at 1 mg/kg, iv. The class given is ADME, organism-based, Macaca mulatta. The arrangement: dose 1 mg/kg, route intravenous.
A short description of series [18]: Cmax in Sprague-Dawley rat at 10 mg/kg, po. The class given is ADME, organism-based. Also on record: dose 10 mg/kg, route oral. The settings on record: in vivo.
Series [19] can be described thus: Half life in Beagle dog at 1 mg/kg, iv. The class given is ADME, organism-based, Canis lupus familiaris. Also on record: dose 1 mg/kg, route intravenous. The settings on record: in vivo.
Series [20] can be described thus: AUC in rhesus monkey at 3 mg/kg, po. The series is classed as ADME, organism-based, Macaca mulatta. The arrangement: dose 3 mg/kg, route oral. Conditions: plasma.
A short description of series [21]: Cmax in Sprague-Dawley rat at 1 mg/kg, po. The class given is ADME, organism-based. Also on record: dose 1 mg/kg, route oral. Conditions: in vivo.
The nature of series [22]: Bioavailability in Wistar albino rat. The class given is ADME, organism-based. Conditions: in vivo.

In the case of `CC(C)(C)CCN1CC[C@@H](CNC(=O)c2cc(Cl)cc(Cl)c2)[C@H](F)C1` (relative stereo), the pKa – broadly, the negative logarithm of the acid dissociation constant – in series [1] was 6.7.

For `CC1(C)C[C@@H](CN2CCC(F)(CNC(=O)c3cc(Cl)cc(Cl)c3)CC2)CCO1`, the pKa in series [1] turned out to be 7.9.

In series [1], `CC(C)(C)C(=O)CN1CCC(CNC(=O)c2cc(Cl)cc(Cl)c2)CC1` registered a pKa of 8.

Consider `CC(C)(C)CCN1CC[C@H](CNC(=O)c2cc(Cl)cc(Cl)c2)[C@H](F)C1`, for which the bioavailability (in general, the share of a dose that reaches the circulation, judged against a reference dose that is usually intravenous) in series [2] came out at 30%; in series [10], 18%; in series [12], 67%. The results for the clearance in [3], in series [4] and in series [17] were 41 mL/min/kg, 9.1 mL/min/kg and 9.6 mL/min/kg, respectively. Further, the Kp (commonly the ratio of the level in a tissue or fluid to that in plasma or blood) at 9 h came out at 0.14 in [5] and 9 in series [15]. The half-life – broadly, the time in which the quantity being followed falls by half – in series [6] was 4.6 h; in [13], 4.9 h; in series [19] it was 10.8 h. In addition, the AUC (commonly the area under the concentration-time curve, a measure of exposure) in series [7] stood at 9.5 µM·h; in [8], 0.19 µM·h; in series [11], 0.01 µM·h; in [14], 3.1 µM·h; in series [20] it was 2.4 µM·h. Further, the Cmax (commonly the peak of the concentration-time curve) turned out to be 184 nM in series [9], 1180 nM in series [16], 432 nM in series [18] and 33 nM in [21]. The same compound returned a pKa in series [1] of 7.9.

The compound `CC(C)(C)CCN1CCC(CNC(=O)c2cc(Cl)cc(Cl)c2)CC1` had a bioavailability in series [22] of 100%. In series [1], this compound yielded a pKa of 8.7.

On to `CC(C)(C)C(O)CN1CCC(CNC(=O)c2cc(Cl)cc(Cl)c2)CC1` (stereo not drawn), for which the pKa in series [1] worked out at 9.2.

`CC(C)(C)NC(=O)CN1CCC(CNC(=O)c2cc(Cl)cc(Cl)c2)CC1` came in with a pKa in series [1] of 7.6.
